Published values of several laboratories.
Compare with care: the assays were run in different laboratories.
Target: Serine/threonine-protein kinase NLK (NLK, Homo sapiens, UniProt Q9UBE8)
Residues used in one study (Q9UBE8 1-527): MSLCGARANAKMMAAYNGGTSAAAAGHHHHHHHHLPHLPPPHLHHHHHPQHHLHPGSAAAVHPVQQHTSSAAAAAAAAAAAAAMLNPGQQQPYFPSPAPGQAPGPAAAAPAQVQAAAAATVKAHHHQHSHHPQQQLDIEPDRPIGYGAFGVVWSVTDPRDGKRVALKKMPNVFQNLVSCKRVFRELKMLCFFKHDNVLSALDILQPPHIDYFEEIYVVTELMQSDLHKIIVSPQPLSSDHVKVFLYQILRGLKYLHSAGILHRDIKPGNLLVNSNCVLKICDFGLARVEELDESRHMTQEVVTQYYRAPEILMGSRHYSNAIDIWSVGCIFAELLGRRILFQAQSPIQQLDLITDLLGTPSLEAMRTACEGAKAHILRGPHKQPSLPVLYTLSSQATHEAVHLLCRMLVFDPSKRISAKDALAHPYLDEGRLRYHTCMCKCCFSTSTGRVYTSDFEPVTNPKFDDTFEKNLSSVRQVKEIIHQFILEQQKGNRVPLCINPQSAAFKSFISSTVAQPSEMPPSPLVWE

The remaining binding of `O=C(c1ccc(Nc2ncc(Cl)c(-c3ccc(Cl)s3)n2)cc1)N1CCC(N2CCCC2)CC1` is reported as 98% (binding; competition with immobilised ligand; 1 µM).
With `CCN1CCN(Cc2ccc(C(=O)Nc3ccc(C)c(Oc4ccc5c(c4)CC(=O)N5)c3)cc2C(F)(F)F)CC1` the remaining binding was 79% (binding; competition with immobilised ligand; 1 µM).
The remaining binding of `O=C(NCCCN1CCOCC1)c1ccc(Nc2ncc(Cl)c(-c3ccc(Cl)s3)n2)cc1` is reported as 100% (binding; competition with immobilised ligand; 1 µM).
For `CN(c1nccc(-c2cnn3ncccc23)n1)C1CC1`, the remaining binding was 77% (binding; 1 µM).
The remaining binding of `COc1cnc(Nc2cccc(S(N)(=O)=O)c2)nc1N1CCN(c2ccccc2)C(=O)C1` is reported as 100% (binding; competition with immobilised ligand; 1 µM).
With `C[C@H](c1cccc(C#N)c1)n1cc(Cl)cc(C(N)=O)c1=N` the remaining binding was 44% (cell-free assay; competition with immobilised ligand; 1 µM).
`CN(CCCC(F)(F)F)c1nccc(-c2cnn3ncccc23)n1` has a remaining binding of 66% (binding; 1 µM).
The remaining binding of `O=C(Nc1c[nH]nc1C(=O)NC1CCNCC1)c1cc(F)cc(F)c1` is reported as 90% (binding; competition with immobilised ligand; 1 µM).
The remaining binding of `O=C(NCc1ncc(C(F)(F)F)cc1Cl)c1ccc2c(c1)C1(CCS(=O)(=O)CC1)[C@@H](C1CC1)N2S(=O)(=O)c1ccc(F)cc1` is reported as 89% (cell-free assay; competition with immobilised ligand; 1 µM).
For `C=CC(=O)N1CCC(C(=O)NCC(=O)N2CCN(c3nc(-c4cnc(N)nc4C(F)F)nc(N4CCOCC4)n3)CC2)CC1`, the remaining binding was 94% (binding; competition with immobilised ligand; 1 µM).
For `C[C@H]1CCN(c2nccc(-c3cnn4ncccc34)n2)C1`, the remaining binding was 100% (binding; 1 µM).
The remaining binding of `c1cncc(-c2cccc(Nc3nccc(NC4CCCCC4)n3)c2)c1` is reported as 67% (binding; competition with immobilised ligand; 10 µM).
The remaining binding of `CNC(=O)c1ccc(Nc2ncc(C(F)(F)F)c(NCc3nccnc3N(C)S(C)(=O)=O)n2)cc1` is reported as 100% (cell-free assay; competition with immobilised ligand; 0.1 µM).
With `CN(C)c1nccc(-c2cnc3ncccn23)n1` the remaining binding was 74% (binding; 1 µM).
`C[C@@H]1CN(c2cc(-c3nn(C)c4ccc(OC5(C)CC5)cc34)ncn2)C[C@H](C)O1` gave a remaining binding of 96% (cell-free assay; competition with immobilised ligand; 1 µM).
`CN(C)c1ncc(F)c(-c2cnn3ncccc23)n1` has a remaining binding of 74% (binding; 1 µM).
The remaining binding of `O=C1CCc2cc(Nc3cc(OC4CCOCC4)c([N+](=O)[O-])cc3Cl)ccc2N1` is reported as 100% (cell-free assay; competition with immobilised ligand; 1 µM).
For `N[C@H]1CCN(c2nccc(-c3cnn4ncccc34)n2)C1`, the remaining binding was 76% (binding; 1 µM).
For `CN([C@@H]1CCc2c(CC(=O)O)c3cc(S(C)(=O)=O)ccc3n2C1)S(=O)(=O)c1ccc(F)cc1`, the remaining binding was 100% (cell-free assay; competition with immobilised ligand; 1 µM).
The remaining binding of `CNC(=O)[C@@H]1CC[C@@H](n2c(-c3ccc4cnccc4c3)nc3ccc(C(=O)NCc4cccc(C(N)=O)c4)cc32)C1` is reported as 100% (binding; competition with immobilised ligand; 1 µM).
`CO[C@@H](C)c1c(Nc2ccc([C@@H](N(C)C(=O)C3CCS(=O)(=O)CC3)C(F)(F)F)cc2)cnc2cc(Cl)nn12` has a remaining binding of 84% (cell-free assay; competition with immobilised ligand; 1 µM).
With `Cc1cnc(Nc2ccc(C(=O)N3CCC(N4CCCC4)CC3)cc2)nc1-c1cc2ccccc2s1` the remaining binding was 69% (binding; competition with immobilised ligand; 1 µM).
